{"data": "Published values pooled from the literature", "target": "Death-associated protein kinase 3 (DAPK3, Homo sapiens, UniProt O43293)"}
{"SMILES": "Nc1ncc2c(n1)-c1c([nH]c3ccc(C#CC4CC4)cc13)CCCC2", "observed": "binding", "method": "competition with immobilised ligand", "concentration": "1 µM", "remaining binding [%]": 100}
{"SMILES": "CN(C)c1ncc(F)c(-c2cnn3ncccc23)n1", "observed": "binding", "concentration": "1 µM", "remaining binding [%]": 63}
{"SMILES": "O=C(NCC1CCOCC1)c1n[nH]cc1NC(=O)c1c(F)cccc1F", "observed": "binding", "method": "competition with immobilised ligand", "concentration": "1 µM", "remaining binding [%]": 94}
{"SMILES": "Nc1c(C(=O)NCc2ccc(C(=O)NCCCC3CCCCC3)cc2)cnn1-c1ccccc1", "observed": "cell-free assay", "method": "competition with immobilised ligand", "concentration": "0.1 µM", "remaining binding [%]": 100}
{"SMILES": "CNC(=O)[C@@H]1CC[C@@H](n2c(-c3ccc4cnccc4c3)nc3ccc(C(=O)NCc4cccc(C(N)=O)c4)cc32)C1", "observed": "binding", "method": "competition with immobilised ligand", "concentration": "1 µM", "remaining binding [%]": 100}
{"SMILES": "CN(C)c1nccc(-c2cnc3ncccn23)n1", "observed": "binding", "concentration": "1 µM", "remaining binding [%]": 91}
{"SMILES": "COc1cnc(Nc2cccc(S(N)(=O)=O)c2)nc1N1CCN(c2ccccc2)C(=O)C1", "observed": "binding", "method": "competition with immobilised ligand", "concentration": "1 µM", "remaining binding [%]": 92}
{"SMILES": "COc1ncc2cc3ccccc3nc2c1C#N", "observed": "cell-free assay", "method": "competition with immobilised ligand", "concentration": "5 µM", "remaining binding [%]": 98}
{"SMILES": "O=C(NCCCN1CCOCC1)c1ccc(Nc2ncc(Cl)c(-c3ccc(Cl)s3)n2)cc1", "observed": "binding", "method": "competition with immobilised ligand", "concentration": "1 µM", "remaining binding [%]": 17}
{"SMILES": "CN(CCCC(F)(F)F)c1nccc(-c2cnn3ncccc23)n1", "observed": "binding", "concentration": "1 µM", "remaining binding [%]": 90}
{"SMILES": "O=C(NCCCN1CCOCC1)c1ccc(Nc2nccc(-c3cc4ccccc4s3)n2)cc1", "observed": "binding", "method": "competition with immobilised ligand", "concentration": "1 µM", "remaining binding [%]": 9.7}
{"SMILES": "C[C@H]1CCN(c2nccc(-c3cnn4ncccc34)n2)C1", "observed": "binding", "concentration": "1 µM", "remaining binding [%]": 79}
{"SMILES": "Cc1c(NC(=O)c2cc(C(N)=O)nc3cc(F)ccc23)c(C(F)(F)F)nn1Cc1ccc(C#N)cc1", "observed": "cell-free assay", "method": "competition with immobilised ligand", "concentration": "1 µM", "remaining binding [%]": 89}
{"SMILES": "CCN1CCN(Cc2ccc(C(=O)Nc3ccc(C)c(Oc4ccc5c(c4)CC(=O)N5)c3)cc2C(F)(F)F)CC1", "observed": "binding", "method": "competition with immobilised ligand", "concentration": "1 µM", "remaining binding [%]": 100}
{"SMILES": "CC(=O)Nc1c(C(C)=O)c(=O)n(C)c2nc(-c3ccc(Cl)cc3Cl)c(-c3ccc(Cl)cc3)cc12", "observed": "cell-free assay", "method": "competition with immobilised ligand", "concentration": "1 µM", "remaining binding [%]": 100}
{"SMILES": "CN(C)c1nccc(-c2cnn3ncccc23)n1", "observed": "binding", "concentration": "1 µM", "remaining binding [%]": 91}
{"SMILES": "O=C1NC(c2ccccn2)Sc2ccccc21 (stereo not shown)", "observed": "cell-free assay", "method": "competition with immobilised ligand", "concentration": "1 µM", "remaining binding [%]": 0}
{"SMILES": "N[C@@H]1CCN(c2nccc(-c3cnn4ncccc34)n2)C1", "observed": "binding", "concentration": "1 µM", "remaining binding [%]": 99}
{"SMILES": "CN(C)c1ncnc(-c2ccc3nc(Nc4cc(CN5CCN(C(=O)CC(F)(F)F)CC5)ccn4)[nH]c3c2)c1Cl", "observed": "cell-free assay", "method": "competition with immobilised ligand", "concentration": "1 µM", "remaining binding [%]": 99}
{"SMILES": "O=C(c1ccc(Nc2ncc(Cl)c(-c3cc4ccccc4s3)n2)cc1)N1CCC(N2CCCC2)CC1", "observed": "binding", "method": "competition with immobilised ligand", "concentration": "1 µM", "remaining binding [%]": 11}
{"SMILES": "c1cnn2ncc(-c3ccnc(N4CCC45COC5)n3)c2c1", "observed": "binding", "concentration": "1 µM", "remaining binding [%]": 73}
{"SMILES": "CC(C)(O)c1cncc(-c2nc3ccc(F)cc3n2C2CC2)c1", "observed": "cell-free assay", "method": "competition with immobilised ligand", "concentration": "1 µM", "remaining binding [%]": 100}
